Reference: ChEMBL document CHEMBL4049422, “Discovery of Novel Indazole Derivatives as Orally Available β3-Adrenergic Receptor Agonists Lacking Off-Target-Based Cardiovascular Side Effects” (J Med Chem, 2017)
Converted amounts (≈) assume the structure as drawn.

Experiments:
[1] = Solubility of the compound at pH 1.2 buffer solution after 18 hrs by HPLC analysis; assay type: physicochemical
[2] = target: T1, CYP2B6 (Homo sapiens, UniProt P20813); assay: Inhibition of CYP2B6 (unknown origin) at 10 uM relative to control; assay type: ADME
T1 sequence (P20813 whole entry): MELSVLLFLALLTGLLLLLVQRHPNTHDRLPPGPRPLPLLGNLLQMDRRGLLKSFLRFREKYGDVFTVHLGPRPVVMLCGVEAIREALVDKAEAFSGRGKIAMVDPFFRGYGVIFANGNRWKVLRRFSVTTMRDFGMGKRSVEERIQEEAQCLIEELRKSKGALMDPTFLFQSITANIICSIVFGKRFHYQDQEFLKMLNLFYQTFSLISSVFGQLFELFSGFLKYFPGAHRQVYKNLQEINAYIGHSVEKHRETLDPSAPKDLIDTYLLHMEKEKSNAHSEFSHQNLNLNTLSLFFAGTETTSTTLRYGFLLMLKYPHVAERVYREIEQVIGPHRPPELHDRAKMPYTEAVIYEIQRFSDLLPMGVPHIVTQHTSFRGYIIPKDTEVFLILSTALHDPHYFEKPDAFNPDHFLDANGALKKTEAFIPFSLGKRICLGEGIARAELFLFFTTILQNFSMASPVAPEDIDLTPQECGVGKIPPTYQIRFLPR

[3] = system: Rattus norvegicus; assay: Cardiotoxicity in Sprague-Dawley rat assessed as decrease in mean blood pressure at 3 mg/kg, iv after 30 mins (reference value: 5.4 +/- 1.9%); assay type: toxicity, organism-based; parameters: scale not given: the % may be the effect or the level left; settings: in vivo, 0.5 h
[4] = target: T2, CYP1A2 (Homo sapiens, UniProt P05177); assay: Inhibition of CYP1A2 (unknown origin) at 10 uM relative to control; assay type: ADME
T2 sequence (P05177 whole entry): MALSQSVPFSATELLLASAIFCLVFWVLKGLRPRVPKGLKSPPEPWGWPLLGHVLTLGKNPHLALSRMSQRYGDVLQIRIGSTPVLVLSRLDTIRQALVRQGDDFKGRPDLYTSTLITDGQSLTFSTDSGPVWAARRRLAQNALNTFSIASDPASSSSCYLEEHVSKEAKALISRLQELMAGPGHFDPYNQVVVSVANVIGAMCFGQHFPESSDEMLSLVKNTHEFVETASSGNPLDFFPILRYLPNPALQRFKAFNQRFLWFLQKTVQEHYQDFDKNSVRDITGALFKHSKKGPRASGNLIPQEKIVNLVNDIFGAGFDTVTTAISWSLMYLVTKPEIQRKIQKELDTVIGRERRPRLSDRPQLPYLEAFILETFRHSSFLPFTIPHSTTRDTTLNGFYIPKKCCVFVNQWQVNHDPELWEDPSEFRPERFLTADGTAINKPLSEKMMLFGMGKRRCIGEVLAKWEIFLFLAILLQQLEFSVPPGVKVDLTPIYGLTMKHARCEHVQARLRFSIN

[5] = species: Homo sapiens; assay: Selectivity ratio of EC50 for recombinant human alpha1A adrenergic receptor to EC50 for recombinant human beta3 adrenergic receptor
[6] = target: T3, Alpha-1B adrenergic receptor (Homo sapiens, UniProt P35368); assay: Agonist activity at recombinant human alpha1B adrenergic receptor expressed in HEK293 cells after 6 hrs by NFAT-luciferase reporter gene assay; assay type: cell-based
T3 sequence (P35368 whole entry): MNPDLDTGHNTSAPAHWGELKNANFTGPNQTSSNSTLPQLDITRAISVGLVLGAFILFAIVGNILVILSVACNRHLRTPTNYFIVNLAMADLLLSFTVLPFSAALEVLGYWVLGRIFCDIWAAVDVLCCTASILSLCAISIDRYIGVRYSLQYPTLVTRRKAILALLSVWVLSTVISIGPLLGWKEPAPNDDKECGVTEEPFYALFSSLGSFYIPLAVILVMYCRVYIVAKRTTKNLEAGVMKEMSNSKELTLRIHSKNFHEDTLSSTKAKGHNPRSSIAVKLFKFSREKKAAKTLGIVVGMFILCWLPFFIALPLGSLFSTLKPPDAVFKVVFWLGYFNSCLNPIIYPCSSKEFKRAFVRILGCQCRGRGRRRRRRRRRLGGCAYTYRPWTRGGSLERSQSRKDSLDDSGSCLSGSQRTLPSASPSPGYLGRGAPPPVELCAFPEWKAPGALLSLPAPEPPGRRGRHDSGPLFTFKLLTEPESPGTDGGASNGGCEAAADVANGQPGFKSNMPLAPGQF

[7] = target: T4, Beta-2 adrenergic receptor (Homo sapiens, UniProt P07550); assay: Agonist activity at recombinant human beta2 adrenergic receptor expressed in CHO cells assessed as accumulation of cyclic AMP after 30 mins; assay type: cell-based
[8] = Cmax in Sprague-Dawley rat at 5 mg/kg, po by LC-MS/MS analysis; assay type: ADME, organism-based; parameters: dose 5 mg/kg, route oral; settings: in vivo
In short: (§1)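 Male Sprague-Dawley rats (n = 2 or 3) dosed orally at 5 mg/kg in saline or water (5 mL/kg). Blood taken from the subclavian vein at 0.5, 1, 2, 4, 6 and 8 h; plasma separated by centrifugation, stored at -20 °C, and drug levels measured by LC-MS/MS. Values are mean ± SD (n = 3) or the average of two experiments.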

[9] = target: T5, Beta-1 adrenergic receptor (Homo sapiens, UniProt P08588); assay: Intrinsic activity at recombinant human beta1 adrenergic receptor assessed as accumulation of cyclic AMP after 30 mins relative to isoproterenol; settings: 0.5 h
[10] = Half life in Sprague-Dawley rat at 5 mg/kg, po by LC-MS/MS analysis; assay type: ADME, organism-based; settings: in vivo; in short: as §1
[11] = target: CYP2C9 (Homo sapiens, UniProt P11712); assay: Inhibition of CYP2C9 (unknown origin) at 10 uM relative to control; assay type: ADME
[12] = target: T4, Beta-2 adrenergic receptor; assay: Intrinsic activity at recombinant human beta2 adrenergic receptor assessed as accumulation of cyclic AMP after 30 mins relative to isoproterenol
[13] = target: CYP2C19 (Homo sapiens, UniProt P33261); assay: Inhibition of CYP2C19 (unknown origin) at 10 uM relative to control; assay type: ADME
[14] = AUC in Sprague-Dawley rat at 5 mg/kg, po by LC-MS/MS analysis; assay type: ADME, organism-based; settings: in vivo; in short: as §1
[15] = target: T5, Beta-1 adrenergic receptor; assay: Agonist activity at recombinant human beta1 adrenergic receptor expressed in CHO cells assessed as accumulation of cyclic AMP after 30 mins; assay type: cell-based
[16] = target: Beta-3 adrenergic receptor (Homo sapiens, UniProt P13945); assay: Intrinsic activity at recombinant human beta3 adrenergic receptor expressed in CHO cells assessed as accumulation of cyclic AMP after 30 mins relative to isoproterenol; assay type: cell-based
[17] = Solubility of the compound at pH 6.8 buffer solution after 18 hrs by HPLC analysis; assay type: physicochemical

T5 sequence (P08588 whole entry): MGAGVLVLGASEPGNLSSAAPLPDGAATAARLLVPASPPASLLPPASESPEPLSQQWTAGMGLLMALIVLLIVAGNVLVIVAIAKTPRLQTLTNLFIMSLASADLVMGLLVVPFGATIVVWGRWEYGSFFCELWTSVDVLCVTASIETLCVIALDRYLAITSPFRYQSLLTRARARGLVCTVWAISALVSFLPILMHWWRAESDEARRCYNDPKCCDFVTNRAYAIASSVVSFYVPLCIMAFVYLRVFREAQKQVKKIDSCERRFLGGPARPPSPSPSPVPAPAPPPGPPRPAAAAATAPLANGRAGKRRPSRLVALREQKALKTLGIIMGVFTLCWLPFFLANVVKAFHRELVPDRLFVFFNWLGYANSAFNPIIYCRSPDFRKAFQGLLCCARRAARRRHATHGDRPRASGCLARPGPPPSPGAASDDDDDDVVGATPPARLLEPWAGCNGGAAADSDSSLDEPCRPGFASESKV
T4 sequence (P07550 whole entry): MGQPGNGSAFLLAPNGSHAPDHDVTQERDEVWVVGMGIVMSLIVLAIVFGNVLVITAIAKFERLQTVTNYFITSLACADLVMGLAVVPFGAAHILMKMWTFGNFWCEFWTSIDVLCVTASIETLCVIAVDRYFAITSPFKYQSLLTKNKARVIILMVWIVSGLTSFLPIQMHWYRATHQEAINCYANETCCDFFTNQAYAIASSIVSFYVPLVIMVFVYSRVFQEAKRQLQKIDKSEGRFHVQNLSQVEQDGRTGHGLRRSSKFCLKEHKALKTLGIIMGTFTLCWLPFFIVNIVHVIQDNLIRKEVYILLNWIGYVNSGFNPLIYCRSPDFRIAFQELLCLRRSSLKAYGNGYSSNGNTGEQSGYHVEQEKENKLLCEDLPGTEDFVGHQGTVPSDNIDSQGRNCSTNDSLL
CYP2C19, sequence (P33261 whole entry): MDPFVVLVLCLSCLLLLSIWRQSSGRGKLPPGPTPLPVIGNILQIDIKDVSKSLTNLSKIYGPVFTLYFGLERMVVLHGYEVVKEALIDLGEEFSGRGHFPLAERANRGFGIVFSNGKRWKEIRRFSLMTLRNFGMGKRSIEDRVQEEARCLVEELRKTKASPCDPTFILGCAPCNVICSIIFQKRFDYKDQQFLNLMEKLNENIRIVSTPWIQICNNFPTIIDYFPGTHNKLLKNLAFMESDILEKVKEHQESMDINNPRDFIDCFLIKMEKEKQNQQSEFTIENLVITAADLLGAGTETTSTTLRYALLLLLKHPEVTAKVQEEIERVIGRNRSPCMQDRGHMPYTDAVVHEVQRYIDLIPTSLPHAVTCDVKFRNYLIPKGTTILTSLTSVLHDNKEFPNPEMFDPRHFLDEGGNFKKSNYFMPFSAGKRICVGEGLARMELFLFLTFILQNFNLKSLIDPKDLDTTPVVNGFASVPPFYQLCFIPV
Beta-3 adrenergic receptor, sequence (P13945 whole entry, looked up): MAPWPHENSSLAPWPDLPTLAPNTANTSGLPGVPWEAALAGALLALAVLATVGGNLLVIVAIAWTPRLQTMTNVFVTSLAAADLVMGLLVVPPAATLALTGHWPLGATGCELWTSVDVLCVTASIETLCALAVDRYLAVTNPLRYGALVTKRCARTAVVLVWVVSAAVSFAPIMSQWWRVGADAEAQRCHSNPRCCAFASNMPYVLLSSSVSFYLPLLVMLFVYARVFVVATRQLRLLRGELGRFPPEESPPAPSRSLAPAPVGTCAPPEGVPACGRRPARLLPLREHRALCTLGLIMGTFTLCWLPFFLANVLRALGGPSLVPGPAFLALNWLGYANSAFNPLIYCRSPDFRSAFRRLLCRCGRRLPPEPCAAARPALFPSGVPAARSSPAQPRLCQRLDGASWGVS
CYP2C9, sequence (P11712 whole entry): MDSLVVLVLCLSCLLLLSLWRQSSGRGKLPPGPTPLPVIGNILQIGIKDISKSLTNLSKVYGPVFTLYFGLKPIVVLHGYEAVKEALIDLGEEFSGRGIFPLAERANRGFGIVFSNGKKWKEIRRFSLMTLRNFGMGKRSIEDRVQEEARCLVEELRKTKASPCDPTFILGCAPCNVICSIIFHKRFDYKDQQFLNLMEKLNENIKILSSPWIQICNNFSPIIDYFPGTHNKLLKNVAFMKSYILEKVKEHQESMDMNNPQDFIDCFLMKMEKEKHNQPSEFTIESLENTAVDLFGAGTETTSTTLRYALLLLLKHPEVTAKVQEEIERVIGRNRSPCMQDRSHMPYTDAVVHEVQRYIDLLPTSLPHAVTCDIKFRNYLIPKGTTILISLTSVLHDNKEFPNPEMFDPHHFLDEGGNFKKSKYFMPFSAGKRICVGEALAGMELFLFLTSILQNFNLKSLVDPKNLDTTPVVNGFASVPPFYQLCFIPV

solubility at 18 h [1]: 299 µM (≈ 133 µg/mL) | inhibition at 10 µM [2]: < 34% | inhibition at 10 µM [4]: < 34% | Ratio EC50 [5]: > 556 | EC50 [6]: > 10 µM | EC50 [7]: > 10 µM | Cmax [8]: 119 ng/mL | Intrinsic activity [9]: 4% | half-life [10]: 3.01 h | inhibition at 10 µM [11]: < 34% | Emax at 0.5 h [12]: 4% | inhibition at 10 µM [13]: < 34% | AUC [14]: 312 ng·h/mL | EC50 [15]: > 10 µM | Intrinsic activity [16]: 105% | solubility at 18 h [17]: 278 µM (≈ 124 µg/mL)
SMILES: Cc1n[nH]c2cc(OCCNC[C@H](O)c3cccc(NS(=O)(=O)C4CCC4)c3)ccc12
Activity [3]: 12.9%
